Test results taken from ChEMBL document CHEMBL2169809, “Identification of high-affinity P2Y₁₂ antagonists based on a phenylpyrazole glutamic acid piperazine backbone” (J Med Chem, 2012).

What was measured:
Platelet [1] = assay: Inhibition of collagen-stimulated platelet aggregation in human isolated platelets by light transmission aggregometry based Born method; format: functional, cell-based
In short: (§1)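 Platelets were pelleted from PRP (430g, 20 min, room temperature) and resuspended in modified Tyrode's buffer (145 mM NaCl, 5 mM KCl, 5.5 mM glucose, 15 mM Hepes, pH 7.4). CaCl2 (0.5 mM final) was added for 2 min at 37 °C, then fibrinogen (1 mg/mL final), then antagonist. Agonist was ADP, collagen or thrombin (0.1 U/mL final). Born aggregometry with stirring; % inhibition from AUC; IC50 from at least triplicate runs.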

Platelet [2] = assay: Inhibition of ADP-stimulated platelet aggregation in human platelet rich plasma by light transmission aggregometry based Born method; format: functional, cell-based
P2Y purinoceptor 12 = P2Y purinoceptor 12 (Homo sapiens, UniProt Q9H244); assay: Displacement of [33P]2-MeS-ADP from human recombinant P2Y12 receptor expressed in CHO cell membranes by scintillation counting method
Platelet [3] = assay: Inhibition of ADP-stimulated platelet aggregation in human isolated platelets by light transmission aggregometry based Born method; format: functional, cell-based; in short: as §1
Platelet [4] = assay: Inhibition of thrombin-stimulated platelet aggregation in human isolated platelets by light transmission aggregometry based Born method; format: functional, cell-based; in short: as §1
Platelet [5] = assay: Inhibition of ADP-stimulated platelet aggregation in human platelet rich plasma by 96-well format based turbidimetric method; format: functional
In short: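 Citrated (ACD-A) donor blood was spun at 150g for 15 min at room temperature to give PRP. PRP was adjusted with PPP to 3 × 10^8 platelets/mL. Compound, diluted in NaCl, was preincubated with hPRP for 5 min before ADP was added.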

P2Y purinoceptor 1 = P2Y purinoceptor 1 (Homo sapiens, UniProt P47900); assay: Displacement of [33P]2-MeS-ADP from human recombinant P2Y1 receptor expressed in CHO cell membranes by scintillation counting method
Canis familiaris = assay: Antiplatelet aggregatory activity in dog assessed as inhibition of ADP-induced platelet aggregation at 10 mg/kg after 24 hrs; format: functional; details: Canis lupus familiaris
In short: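 Ex vivo dog model: compound given orally at 10 mg/kg. Whole-blood platelet aggregation was measured by impedance 24 h after dosing, with ADP as agonist. Inhibition was calculated from mean area under the curve.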

Chain of P2Y purinoceptor 1 (P47900 whole entry): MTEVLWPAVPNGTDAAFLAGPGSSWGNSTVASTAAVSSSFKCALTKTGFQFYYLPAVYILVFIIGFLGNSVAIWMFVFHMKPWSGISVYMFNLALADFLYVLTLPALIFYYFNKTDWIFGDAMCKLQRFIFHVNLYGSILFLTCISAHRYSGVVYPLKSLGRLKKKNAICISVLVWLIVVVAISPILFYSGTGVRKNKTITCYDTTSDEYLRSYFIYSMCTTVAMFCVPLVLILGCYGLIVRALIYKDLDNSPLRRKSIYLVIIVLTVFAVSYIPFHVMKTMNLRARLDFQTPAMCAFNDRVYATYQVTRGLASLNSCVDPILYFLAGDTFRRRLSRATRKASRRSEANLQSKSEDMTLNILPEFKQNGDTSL
Chain of P2Y purinoceptor 12 (Q9H244 whole entry): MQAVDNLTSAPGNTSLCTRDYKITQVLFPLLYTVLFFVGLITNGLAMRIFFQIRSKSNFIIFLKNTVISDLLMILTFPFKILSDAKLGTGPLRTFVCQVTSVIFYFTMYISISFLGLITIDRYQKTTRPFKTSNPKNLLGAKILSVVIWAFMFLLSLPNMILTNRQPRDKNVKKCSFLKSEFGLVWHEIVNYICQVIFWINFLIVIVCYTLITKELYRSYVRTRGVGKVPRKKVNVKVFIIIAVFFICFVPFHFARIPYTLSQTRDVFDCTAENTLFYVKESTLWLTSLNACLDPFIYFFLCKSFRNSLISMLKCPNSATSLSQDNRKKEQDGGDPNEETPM

SMILES	IC50 (Platelet [1])	IC50 (Platelet [2])	Ki (P2Y purinoceptor 12)	IC50 (Platelet [3])	IC50 (Platelet [4])	IC50 (Platelet [5])	Ki (P2Y purinoceptor 1)	inhibition in vivo at 10 mg/kg (Canis familiaris)
CCOC(=O)N1CCN(C(=O)CNC(=O)c2cc(OCC(=O)N3CCC[C@H]3C(=O)NC3CCC3)n(-c3ccccc3)n2)CC1	> 2000 nM	100 nM	107 nM	99 nM	> 2000 nM	90 nM		
CCCCOC(=O)N1CCN(C(=O)CNC(=O)c2cc(OCC(=O)N3CCC[C@H]3C(=O)NC3CCC3)n(-c3ccccc3)n2)CC1	> 2000 nM	46 nM	7.7 nM	22 nM	> 2000 nM	30 nM	> 20000 nM	73%
CCOC(=O)N1CCN(C(=O)[C@H](CCC(=O)O)NC(=O)c2cc(OCC(=O)N3CCC[C@H]3C(=O)NCC3CCC3)n(-c3ccccc3)n2)CC1		72 nM	19 nM			100 nM		
CCCNC(=O)[C@@H]1CCCN1C(=O)COc1cc(C(=O)N[C@@H](CCC(=O)O)C(=O)N2CCN(C(=O)OCC)CC2)nn1-c1ccccc1		91 nM	66 nM			58 nM		
CCOC(=O)N1CCN(C(=O)[C@H](CCC(=O)O)NC(=O)c2cc(OCC(=O)N3CCC[C@H]3C(=O)NC(C)(C)C)n(-c3ccccc3)n2)CC1		70 nM	41 nM			17 nM		
CCOC(=O)N1CCN(C(=O)[C@H](CCC(=O)O)NC(=O)c2cc(OCC(=O)N3CCC[C@H]3C(=O)NC3CCC3)n(-c3ccccc3)n2)CC1	> 2000 nM	9 nM	7.3 nM	7 nM	> 2000 nM	25 nM	> 20000 nM	
CCOC(=O)N1CCN(C(=O)[C@H](CCC(=O)O)NC(=O)c2cc(OCC(=O)N3CCC[C@H]3C(=O)NC3CCCC3)n(-c3ccccc3)n2)CC1		38 nM	20 nM			13 nM		
CCOC(=O)N1CCN(C(=O)[C@H](CCC(=O)O)NC(=O)c2cc(OC3(C(=O)OCC)CCC3)n(-c3ccccc3)n2)CC1	> 2000 nM	2930 nM	139 nM	701 nM	> 2000 nM	3300 nM	> 20000 nM	
CCOC(=O)COc1cc(C(=O)N[C@@H](CCC(=O)O)C(=O)N2CCN(C(=O)OCC)CC2)nn1-c1ccccc1		2480 nM	372 nM			2250 nM		
CCOC(=O)N1CCN(C(=O)[C@H](CCC(=O)O)NC(=O)c2cc(OCC(=O)C(C)(C)C)n(-c3ccccc3)n2)CC1		2460 nM	242 nM			3730 nM		
CCOC(=O)N1CCN(C(=O)[C@H](CCC(=O)O)NC(=O)c2cc(OCC(=O)C3CC3)n(-c3ccccc3)n2)CC1		2510 nM	249 nM			2600 nM		
